# Experimental data taken from ChEMBL document CHEMBL1138754, “Synthesis of taxoids with improved cytotoxicity and solubility for use in tumor-specific delivery” (J Med Chem, 2004).
# How the values were obtained:
# [1] = Solubility in 10% DMSO(expressed as mean of 3 determinations); assay type: physicochemical; conditions: read-out: S
# Outline: (§1)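 200 μg of taxane was dissolved in 50 µL of organic solvent (DMA, DMSO or ethanol), then diluted to 500 µL (10% organic) with conjugation buffer: 0.1 M potassium phosphate, 1 mM EDTA, pH 6.5. The mixture was vortexed and centrifuged, and the taxane concentration in the supernatant was measured spectrophotometrically.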
# A549 [2] = experiment: In vitro inhibitory concentration that inhibits 50% of the growth of A549 non small cell lung carcinoma cell line after 72 hr of drug exposure.; assay type: functional, cell-based; conditions: Homo sapiens, A549, 72 h
# [3] = Solubility in 10% DMA (expressed as mean of 3 determinations); assay type: physicochemical; conditions: read-out: S; outline: as §1
# MCF7 [4] = experiment: In vitro inhibitory concentration that inhibits 50% of the growth of MCF-7 human breast cell carcinoma cell line after 72 hr of drug exposure.; assay type: functional, cell-based; conditions: MCF7, 72 h
# [5] = Solubility in 10% Ethanol (expressed as mean of 3 determinations); assay type: physicochemical; conditions: read-out: S; outline: as §1
# NCI/ADR-RES = experiment: Inhibitory concentration that inhibits 50% of the growth of NCI ADR RES human […] cell carcinoma cell line after 72 h of drug exposure.; assay type: functional, cell-based
# [6] = Inhibitory concentration that inhibits 50% of the growth of Namalwa MDR Burkitts lymphoma MDR cell carcinoma cell line after 72 hr of drug exposure.; assay type: functional, cell-based; conditions: Homo sapiens
# [7] = Solubility in 10% DMA(expressed as mean of 3 determinations); assay type: physicochemical; conditions: read-out: S; outline: as §1
# MCF7 [8] = experiment: Inhibitory concentration that inhibits 50% of the growth of MCF-7 human breast cell carcinoma cell line after 72 hr of drug exposure. (Table 3); assay type: functional, cell-based; conditions: MCF7, 72 h
# Breast carcinoma cell = experiment: Inhibitory concentration that inhibits 50% of the growth of LCC6/P9 human breast cell carcinoma cell line after 72 hr of drug exposure.; assay type: functional, cell-based
# [9] = Inhibitory concentration that inhibits 50% of the growth of Namalwa Burkitts lymphoma cell carcinoma cell line after 72 hr of drug exposure.; assay type: functional, cell-based; conditions: Homo sapiens
# MDR = experiment: Inhibitory concentration that inhibits 50% of the growth of LGM MDR human breast cell carcinoma cell line after 72 hr of drug exposure.; assay type: functional, cell-based
# MCF7 [10] = experiment: In vitro inhibitory concentration that inhibits 50% of the growth of MCF-7 human breast cell carcinoma cell line after 72 hr of drug exposure. (IC50 based on 2 separate determinations); assay type: functional; conditions: MCF7, 72 h
# A549 [11] = experiment: In vitro inhibitory concentration that inhibits 50% of the growth of A549 non small cell lung carcinoma cell line after 72 hr of drug exposure. (IC50 based on 2 separate determinations); assay type: functional; conditions: Homo sapiens, A549, 72 h
# [12] = Solubility in 10% DMSO (expressed as mean of 3 determinations); assay type: physicochemical; conditions: read-out: S; outline: as §1
solubility [1],IC50 (A549 [2]),solubility [3],IC50 (MCF7 [4]),solubility [5],solubility [7],IC50 (MCF7 [8]),IC50 (Breast carcinoma cell),IC50 (MCF7 [10]),IC50 (A549 [11]),solubility [12],Compound,IC50 (NCI/ADR-RES),IC50 [6],IC50 [9],IC50 (MDR)
26 µg/mL,0.3 nM,26 µg/mL,0.039 nM,32 µg/mL,,,,,,,COc1ccc(OC)c(C(=O)O[C@H]2C3[C@](C)(C(=O)[C@H](OC(=O)N4CCN(CCSSC)CC4)C4=C(C)[C@@H](OC(=O)[C@H](O)[C@H](C=C(C)C)NC(=O)OC(C)(C)C)C[C@]2(O)C4(C)C)C(O)C[C@H]2OC[C@@]32OC(C)=O)c1 (stereo partly specified),,,,
14 µg/mL,0.09 nM,,0.05 nM,10 µg/mL,8 µg/mL,0.4 nM,1 nM,,,,COc1ccc(OC)c(C(=O)O[C@H]2C3[C@](C)(C(=O)[C@H](OC(=O)CCSSC)C4=C(C)[C@@H](OC(=O)[C@H](O)[C@H](C=C(C)C)NC(=O)OC(C)(C)C)C[C@]2(O)C4(C)C)C(O)C[C@H]2OC[C@@]32OC(C)=O)c1 (stereo partly specified),15 nM,0.65 nM,0.53 nM,4 nM
,0.8 nM,,1 nM,,,,,,,,CSSCCC(=O)O[C@H]1C(=O)[C@]2(C)C(O)C[C@H]3OC[C@@]3(OC(C)=O)C2[C@H](OC(=O)c2ccccc2)[C@]2(O)C[C@H](OC(=O)[C@H](O)[C@H](C=C(C)C)NC(=O)OC(C)(C)C)C(C)=C1C2(C)C (stereo partly specified),,,,
82 µg/mL,0.29 nM,,0.06 nM,55 µg/mL,79 µg/mL,0.5 nM,1.6 nM,,,,COc1ccc(OC)c(C(=O)O[C@H]2C3[C@](C)(C(=O)[C@H](OC(=O)CCOCCOCCOCCOCCSSC)C4=C(C)[C@@H](OC(=O)[C@H](O)[C@H](C=C(C)C)NC(=O)OC(C)(C)C)C[C@]2(O)C4(C)C)C(O)C[C@H]2OC[C@@]32OC(C)=O)c1 (stereo partly specified),19 nM,0.9 nM,0.45 nM,18 nM
110 µg/mL,,97 µg/mL,,127 µg/mL,,,,0.58 nM,1.1 nM,,COc1ccc(OC)c(C(=O)O[C@H]2C3[C@](C)(C(=O)[C@H](OC(=O)CCOCCOCCOCCOCCOCCOCCOCCOCCOCCOCCSSC)C4=C(C)[C@@H](OC(=O)[C@H](O)[C@H](C=C(C)C)NC(=O)OC(C)(C)C)C[C@]2(O)C4(C)C)C(O)C[C@H]2OC[C@@]32OC(C)=O)c1 (stereo partly specified),,,,
,1.1 nM,,1 nM,,,,,,,,CSSCCN1CCN(C(=O)O[C@H]2C(=O)[C@]3(C)C(O)C[C@H]4OC[C@@]4(OC(C)=O)C3[C@H](OC(=O)c3ccccc3)[C@]3(O)C[C@H](OC(=O)[C@H](O)[C@H](C=C(C)C)NC(=O)OC(C)(C)C)C(C)=C2C3(C)C)CC1 (stereo partly specified),,,,
,,11 µg/mL,,13 µg/mL,,,,0.32 nM,1 nM,17 µg/mL,COc1ccc(OC)c(C(=O)O[C@H]2C3[C@](C)(C(=O)[C@H](O)C4=C(C)[C@@H](OC(=O)[C@H](O)[C@H](C=C(C)C)NC(=O)OC(C)(C)C)C[C@]2(O)C4(C)C)C(OC(=O)CCOCCOCCOCCOCCSSC)C[C@H]2OC[C@@]32OC(C)=O)c1 (stereo partly specified),,,,
4 µg/mL,0.13 nM,10 µg/mL,0.07 nM,2 µg/mL,,,,,,,COc1ccc(OC)c(C(=O)O[C@H]2C3[C@](C)(C(=O)[C@H](O)C4=C(C)[C@@H](OC(=O)[C@H](O)[C@H](C=C(C)C)NC(=O)OC(C)(C)C)C[C@]2(O)C4(C)C)C(OC(=O)CCSSC)C[C@H]2OC[C@@]32OC(C)=O)c1 (stereo partly specified),,,,
